Source: PubChem BioAssay
This is a sample that favours compounds with a hit; in the whole collection about 0.84% have one here.
DDE Tn7 FP inh: inhibitors of Tn7 peptide binding to fibrin DD(E), primary screen, biochemical, fluorescence polarization, human fibrin, Tn7 probe. Fibrinogen beta chain (Homo sapiens), P02675. FP displacement of FITC-Tn7 peptide from fibrin DD(E); 0% = median of compound wells per plate. inhibition, % at 8.3 µM. actives 0.13% (n = 370,000);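 active means inhibition above the mean of compounds falling within the control limits plus 3 SD of them, cut at about 14% in these data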;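 further: 0% = plate median of compound wells and 100% = 10 µM Aha-Tn7 peptide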
Target sequence (P02675 whole entry, looked up): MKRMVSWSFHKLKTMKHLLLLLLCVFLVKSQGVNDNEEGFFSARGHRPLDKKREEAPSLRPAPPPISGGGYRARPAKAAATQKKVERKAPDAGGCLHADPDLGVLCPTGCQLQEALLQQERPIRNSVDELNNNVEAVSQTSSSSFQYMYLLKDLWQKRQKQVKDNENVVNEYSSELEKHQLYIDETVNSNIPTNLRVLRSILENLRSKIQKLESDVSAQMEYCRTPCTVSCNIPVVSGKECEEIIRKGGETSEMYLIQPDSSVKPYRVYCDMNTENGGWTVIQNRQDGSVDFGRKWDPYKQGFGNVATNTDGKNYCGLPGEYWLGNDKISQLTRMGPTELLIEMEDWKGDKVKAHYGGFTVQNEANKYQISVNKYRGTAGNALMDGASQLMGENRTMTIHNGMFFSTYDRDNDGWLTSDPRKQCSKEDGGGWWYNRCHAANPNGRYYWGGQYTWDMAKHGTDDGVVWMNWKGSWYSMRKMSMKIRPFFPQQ
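Assay system: Human clot-derived fibrin DD(E) complex | Buffer or medium: Tris/NaCl/CaCl2 buffer, pH 7.8 | Repeats: One replicate per compound | Benchmarks: Aha-Tn7 high control | Measure: % inhibition scaled between sample-field median and high-control FP | Schedule: 10 min plus 3 h, room temperature | Signal: Fluorescence polarization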
Tn6 DDE FP: inhibitors of Tn6 peptide binding to fibrin DD(E), primary screen, biochemical, fluorescence polarization, human fibrin, Tn6 probe | Fibrin DD(E) TRITC-Tn6 fluorescence polarization displacement | inhibition, % at 8.3 µM | actives 0.21% (n = 370,000) | AID 720509, 2013 | Fibrinogen beta chain (Homo sapiens), P02675;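 active means inhibition above a per-campaign cutoff: mean of compounds within control limits plus 3 SD, cut at about 15% in these data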;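 further: 0% = median of all compound wells on the plate and 100% = blocking peptide control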
SKN-1 inh: suppressors of acrylamide-induced Pgst-4::GFP reporter in worms, primary screen, SKN-1 inhibitor project, whole organism, uHTS, GFP/RFP fluorescence ratio, strain VP596; actives 0.49% (n = 360,000); C. elegans VP596 Pgst-4::GFP/RFP ratio, 24 h; inhibition, % at 21.8 µM; AID 624304, 2012;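 active means interference check ratio from 0.5 to 1.5 plus GFP to RFP signal ratio inhibition reaching or exceeding a fixed threshold, cut at about 30% in these data, passing the limit was not always enough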
MT1-MMP act inh: blockers of MT1-MMP proenzyme processing, primary screen, HT1080 RFP-PRO-GFP cells, GFP/RFP fluorescence | GFP/RFP ratio fluorescence, overnight; percent of plate control window, DMSO zero | GFP/RFP ratio change, % at 20 µM | actives 0.061% (n = 360,000) | AID 651647, 2012;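 active means GFP/RFP ratio change of at least 30% with cell ATP level not reduced by more than half and red fluorescence within 50% of control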
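Test system: HT1080 RFP-PRO-GFP cells; Benchmarks: DMSO and RFP-L50D-GFP cell wells; Timing: cells overnight before dosing, compound overnight, 37 °C, 5% CO2; Compound: one 20 µM compound dose with 1% DMSO; Read-out: GFP/RFP fluorescence ratio.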
Starred values were filed as active, the others as inactive; . = no result given.

SMILES	DDE Tn7 FP inh	Tn6 DDE FP	SKN-1 inh	MT1-MMP act inh
c1csc(Cn2nnnc2CN2CCN(c3nc4ccccc4s3)CC2)c1	-6	-3	36*	4
COc1cccc(N(C)C(=O)[C@@H](C2CC2)[C@@H](O)c2ccc(Cl)cc2)c1	0	1	.	.
CCOc1ccc(C(=O)NCC(c2cccs2)N2CCOCC2)cc1 (stereo not given)	-3	-1	5	-5
CCCCNC(=O)C1(C)CCC(=O)N1CCOC (stereo not given)	3	-4	8	4
O=C(Nc1ccc(N2CCCCC2)cc1)c1ccc2ccccc2n1	4	-6	69*	7
O=C(O)c1cccc(S(=O)(=O)Nc2ccccc2Cc2ccccc2)c1	1	0	-17	-2
COc1ccc(OC)c(NC(=O)CSCC(=O)O)c1	-4	-1	-4	-6
COC(=O)[C@]12C=CCN1[C@@H](c1ccc(OC)c(OC)c1)c1c(c3ccccc3n1S(=O)(=O)c1ccc(C)cc1)C2	1	-5	.	.
N#C/C(=C\c1ccco1)Sc1nc2ccccc2s1	-3	0	45*	-4
CN1C(=O)C(N=Nc2ccc([N+](=O)[O-])cc2)SC1=S (stereo not given)	5	5	96*	0
Cc1ccc([C@H]2C(C(=O)O)=CC[C@@H](c3ccc4c(c3)OCO4)N2S(=O)(=O)c2ccc(C)cc2)cc1	7	-4	-2	-2
OC1OC2COC(c3ccccc3)OC2C(O)C1O (stereo not given)	-6	-5	.	.
CC1=C/C(=C(/c2ccc(O)c(C)c2)c2ccccc2S(=O)(=O)O)C=CC1=O	5	-3	16	10
CCOCCCNC(=O)C(c1ccc(Cl)cc1)N1CCC2(CC1)OCCO2 (stereo not given)	-7	5	37*	-4
CN(C)c1ccc(N=Nc2cccc3ccoc23)cc1	2	-3	29	5
CC1=C(C(=O)N2CCOCC2)CC(CC(=O)NCCc2ccccn2)C(=O)N1Cc1ccccc1 (stereo not given)	-4	4	13	4
O=c1cc(-c2ccc(F)cc2)oc2ccccc12	1	2	53*	0
COCCCNc1c2c3c(cccc3[nH]c1=O)C(=O)c1ccccc1-2	6	86*	45	-61
O=S(=O)(Cc1ccc(Cl)cc1)Oc1ccc(Cl)cc1	2	3	46*	2
CCCC(=O)N(CCN1CCOCC1)c1nc2c(OC)ccc(OC)c2s1	8	7	-14	3
Cc1cccc(-c2cccc3c4c([nH]c23)[C@@H]2C[C@H]3[C@@H](CN2CC4)[C@H](C)ON3C)c1	-6	-2	.	.
CN(CC(=O)NCCc1ccccc1)S(=O)(=O)c1cccs1	-8	4	-27	-2
Clc1ccc(OCc2noc(-c3ccsc3)n2)c(Cl)c1	2	-4	74*	-2
O=C(Nc1nnc(SCC(=O)N2CCCC2)s1)C1CC(=O)N(c2ccc(F)cc2)C1 (stereo not given)	1	3	-1	1
c1cc2c(nn1)CCc1nonc1-2	0	-3	44*	.
SMILES	DDE Tn7 FP inh	Tn6 DDE FP	SKN-1 inh	MT1-MMP act inh
CC1(C)CC(NC(=O)COc2ccc3ccc(=O)oc3c2)CC(C)(C)N1	2	-7	10	-1
C/C(=N/OCc1ccc(Br)cc1)c1ccccn1	1	-2	54*	0
CN(CC(=O)NCCc1ccccc1)S(=O)(=O)c1ccc(Br)s1	0	1	37*	5
COC(=O)[C@]12C[C@H](CC(=O)NCc3ccc(C)o3)C(=O)N(Cc3ccco3)C1=C[C@H](C(C)(C)C)O[C@@H]2C	5	-1	.	.
CCOC(=O)c1ccc(NC(=O)[C@@H]2CCC(=O)N2C2OC(=O)c3c2ccc(OC)c3OC)cc1 (stereo not given in full)	-2	1	-12	4
CCCCc1nnc(NC(=O)CSCc2cc(=O)n3cc(C)sc3n2)s1	-2	-8	-25	3
COCC(=O)Nc1sc2c(c1C(=O)OC)CCCC2	-6	1	34*	-69
COc1cc2sc3ccc(C#Cc4ccc(N)cc4)cc3c(=O)c2cc1OC	-1	4	40*	7
O=C(/C=C/c1ccco1)Nc1nc(-c2ccccc2)cs1	0	13	51*	1
N#Cc1ccccc1OCc1cccc(S(=O)(=O)N2CCOCC2)c1	-2	-9	-1	-2
CCCCNC(=O)OCC(CC)NC(=O)OCC(C)C (stereo not given)	3	9	36*	1
